This note sets out measurements from ChEMBL document CHEMBL1152519, “Synthesis, structural activity-relationships, and biological evaluation of novel amide-based allosteric binding site antagonists in NR1A/NR2B N-methyl-D-aspartate receptors” (Bioorg Med Chem, 2009).

The target in data set [1] is Glutamate NMDA receptor; Grin1/Grin2c (Rattus norvegicus) (UniProt P35439+Q00961). Briefly: Antagonist activity at rat recombinant NR1/NR2C receptor expressed in Xenopus laevis oocytes assessed as inhibition of glutamate/glycine-induced current at 3 uM by two electrode voltage clamp method relative to control. It is filed as functional, cell-based. To be noted: Oocyte. The essentials: (§1)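 Xenopus oocytes injected with NR1-1a (3–5 ng) plus NR2A, 2B, 2C or 2D cRNA (7–10 ng), kept at 15 °C. Voltage clamp at −40 mV. Responses to 50 μM glutamate + 30 μM glycine with 3 μM compound, as % of response without compound. NR2A oocytes pre-loaded with 50 μM BAPTA-AM. Mean ± SEM, 4–10 oocytes; paired t-test.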

Data set [2] has as its target Ionotropic glutamate receptor NMDA 1/2D (Rattus norvegicus) (UniProt P35439+Q62645). Briefly: Antagonist activity at rat recombinant NR1/NR2D receptor expressed in Xenopus laevis oocytes assessed as inhibition of glutamate/glycine-induced current at 3 uM by two electrode voltage clamp method relative to control. It is filed as functional, cell-based. The conditions noted are these: Oocyte. The essentials: as §1

The target in data set [3] is Glutamate receptor 1 (Rattus norvegicus) (UniProt P19490). Briefly: Antagonist activity at rat recombinant GluR1 expressed in Xenopus laevis oocytes assessed as inhibition of glutamate-induced current at 3 uM by two electrode voltage clamp method relative to control. The conditions noted are these: Oocyte. It is filed as functional, cell-based. The essentials: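 GluR1 homomers expressed from 5–10 ng cRNA in Xenopus oocytes. Clamped at −40 mV. Currents evoked by 100 μM glutamate with 3 μM compound, expressed as % of control without compound. Mean ± SEM, 4–10 oocytes; paired t-test.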
Chain of Glutamate receptor 1 (Rattus norvegicus) (P19490 whole entry): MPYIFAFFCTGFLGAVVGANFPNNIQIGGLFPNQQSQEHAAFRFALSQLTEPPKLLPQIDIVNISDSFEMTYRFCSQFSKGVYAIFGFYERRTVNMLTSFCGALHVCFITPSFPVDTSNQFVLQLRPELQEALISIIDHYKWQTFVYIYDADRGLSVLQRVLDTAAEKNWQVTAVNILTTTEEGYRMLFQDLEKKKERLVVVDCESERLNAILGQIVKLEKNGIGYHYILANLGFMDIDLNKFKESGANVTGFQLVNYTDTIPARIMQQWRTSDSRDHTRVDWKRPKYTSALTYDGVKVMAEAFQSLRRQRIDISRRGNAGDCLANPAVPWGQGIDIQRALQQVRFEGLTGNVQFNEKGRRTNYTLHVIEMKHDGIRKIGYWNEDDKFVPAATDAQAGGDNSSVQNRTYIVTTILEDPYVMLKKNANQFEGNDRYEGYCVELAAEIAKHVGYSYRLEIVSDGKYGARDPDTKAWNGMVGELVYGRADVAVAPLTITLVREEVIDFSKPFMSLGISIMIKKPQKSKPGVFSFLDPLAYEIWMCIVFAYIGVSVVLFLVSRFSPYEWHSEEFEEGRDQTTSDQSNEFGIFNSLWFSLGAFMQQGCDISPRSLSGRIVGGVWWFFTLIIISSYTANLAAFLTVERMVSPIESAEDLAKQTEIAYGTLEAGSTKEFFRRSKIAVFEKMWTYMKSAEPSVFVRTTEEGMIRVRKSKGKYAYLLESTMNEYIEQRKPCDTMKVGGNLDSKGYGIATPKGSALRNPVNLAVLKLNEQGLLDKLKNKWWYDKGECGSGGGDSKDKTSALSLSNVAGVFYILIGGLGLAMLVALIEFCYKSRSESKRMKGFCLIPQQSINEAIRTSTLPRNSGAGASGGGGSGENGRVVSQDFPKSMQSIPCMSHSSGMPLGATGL
In general terms: Two-electrode voltage clamp is typically applied to oocytes expressing channels or transporters.

Data set [4] deals with Glutamate receptor ionotropic, kainate 2 (Rattus norvegicus) (UniProt P42260). Briefly: Antagonist activity at rat recombinant GluR6 expressed in Xenopus laevis oocytes assessed as inhibition of concanavalin A/glutamate-induced current at 3 uM by two electrode voltage clamp method relative to control. The data set is classed as functional, cell-based. To be noted: Oocyte. The method, boiled down:
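Oocytes expressing homomeric GluR6 (5–10 ng cRNA) pretreated 5 min with 10 μM concanavalin-A. Currents evoked by 100 μM glutamate at −40 mV, with or without 3 μM compound, and given as percent of control. Mean ± SEM of 4–10 oocytes; paired t-test.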

In data set [5] the target is Glutamate NMDA receptor; GRIN1/GRIN2B (Homo sapiens, UniProt Q05586+Q13224). Briefly: Antagonist activity at human recombinant NR1/NR2B receptor expressed in frog oocytes assessed as inhibition of glutamate/glycine-induced current by two electrode voltage clamp method. It is filed as functional, cell-based, Oocyte. The essentials:
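Human NR1/NR2B cRNA injected into Xenopus oocytes. Two-electrode voltage clamp at −40 mV, 23 °C, 2–7 d after injection. Glutamate/glycine (50–100 μM/30 μM) applied, then with 5–8 compound concentrations. Bath contains 10 μM EDTA; leak-corrected.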

Data set [6] deals with Adrenergic receptor alpha-1 (Rattus norvegicus) (UniProt P15823+P23944+P43140). Briefly: Displacement of [3H]prazosin from alpha1 adrenergic receptor in Wistar rat brain membrane at 3 uM. The data set is classed as cell membranes. The essentials: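 Wistar rat brain membranes. Percent displacement of 0.25 nM [3H]prazosin by 3 μM compound, run in duplicate.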
Background: Displacement assays read how much labelled ligand stays bound in the presence of the test substance.

The target of data set [7] is Glutamate NMDA receptor; Grin1/Grin2b (Rattus norvegicus) (UniProt P35439+Q00960). Briefly: Antagonist activity at rat recombinant NR1/NR2B receptor expressed in Xenopus laevis oocytes assessed as inhibition of glutamate/glycine-induced current at 3 uM by two electrode voltage clamp method relative to control. It is filed as functional, cell-based. The conditions noted are these: Oocyte. The essentials:
as §1

The target of another data set is hERG (KCNH2) (Homo sapiens, UniProt Q12809). Briefly: Displacement of [3H]astemizole from human recombinant ERG expressed in HEK293 cells at 10 uM. To be noted: HEK293 cells expressing human recombinant ERG, probe [3H]astemizole, read-out: Activity. It is filed as cell-based.
Chain of hERG (KCNH2) (Q12809 whole entry): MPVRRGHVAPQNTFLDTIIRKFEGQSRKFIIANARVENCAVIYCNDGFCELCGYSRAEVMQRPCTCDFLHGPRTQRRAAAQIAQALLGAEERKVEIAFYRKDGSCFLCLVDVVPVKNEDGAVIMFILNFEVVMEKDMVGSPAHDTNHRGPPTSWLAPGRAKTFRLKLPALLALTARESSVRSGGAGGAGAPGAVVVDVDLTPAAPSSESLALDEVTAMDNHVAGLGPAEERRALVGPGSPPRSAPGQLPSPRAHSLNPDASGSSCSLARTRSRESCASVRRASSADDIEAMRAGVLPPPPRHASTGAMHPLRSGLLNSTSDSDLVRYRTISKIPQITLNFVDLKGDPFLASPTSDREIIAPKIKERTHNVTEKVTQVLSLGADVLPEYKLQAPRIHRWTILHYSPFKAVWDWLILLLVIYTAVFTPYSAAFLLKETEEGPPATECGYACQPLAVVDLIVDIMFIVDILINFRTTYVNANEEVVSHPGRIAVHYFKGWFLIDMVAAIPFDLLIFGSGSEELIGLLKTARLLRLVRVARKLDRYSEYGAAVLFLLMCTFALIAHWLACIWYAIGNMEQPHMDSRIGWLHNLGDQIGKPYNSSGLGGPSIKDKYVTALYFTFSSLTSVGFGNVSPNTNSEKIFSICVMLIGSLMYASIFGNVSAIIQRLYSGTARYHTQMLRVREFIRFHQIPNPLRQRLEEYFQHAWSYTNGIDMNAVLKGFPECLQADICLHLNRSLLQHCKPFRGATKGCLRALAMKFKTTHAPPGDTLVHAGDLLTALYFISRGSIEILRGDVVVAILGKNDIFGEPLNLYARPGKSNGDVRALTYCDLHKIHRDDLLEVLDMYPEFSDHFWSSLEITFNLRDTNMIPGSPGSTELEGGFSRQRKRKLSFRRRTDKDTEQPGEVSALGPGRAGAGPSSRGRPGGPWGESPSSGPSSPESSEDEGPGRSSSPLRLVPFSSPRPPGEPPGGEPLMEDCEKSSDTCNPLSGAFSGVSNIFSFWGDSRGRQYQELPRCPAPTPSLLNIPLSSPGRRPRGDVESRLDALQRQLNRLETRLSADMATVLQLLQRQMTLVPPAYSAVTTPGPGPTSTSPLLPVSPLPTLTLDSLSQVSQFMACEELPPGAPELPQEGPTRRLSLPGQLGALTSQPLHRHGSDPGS
Data set [8] concerns the target Glutamate NMDA receptor; Grin1/Grin2a (Rattus norvegicus) (UniProt P35439+Q00959). Briefly: Antagonist activity at rat recombinant NR1/NR2A receptor expressed in Xenopus laevis oocytes assessed as inhibition of glutamate/glycine-induced current at 3 uM by two electrode voltage clamp method relative to control. The conditions noted are these: Oocyte. It is filed as functional, cell-based. The method, boiled down:
as §1

Data set [9] addresses Voltage-gated inwardly rectifying potassium channel KCNH2 (Homo sapiens, UniProt Q12809). Briefly: Displacement of [3H]astemizole from human recombinant ERG expressed in HEK293 cells. The data set is classed as cell-based.

Chain of Glutamate NMDA receptor; GRIN1/GRIN2B (Q13224 whole entry, other chains not shown): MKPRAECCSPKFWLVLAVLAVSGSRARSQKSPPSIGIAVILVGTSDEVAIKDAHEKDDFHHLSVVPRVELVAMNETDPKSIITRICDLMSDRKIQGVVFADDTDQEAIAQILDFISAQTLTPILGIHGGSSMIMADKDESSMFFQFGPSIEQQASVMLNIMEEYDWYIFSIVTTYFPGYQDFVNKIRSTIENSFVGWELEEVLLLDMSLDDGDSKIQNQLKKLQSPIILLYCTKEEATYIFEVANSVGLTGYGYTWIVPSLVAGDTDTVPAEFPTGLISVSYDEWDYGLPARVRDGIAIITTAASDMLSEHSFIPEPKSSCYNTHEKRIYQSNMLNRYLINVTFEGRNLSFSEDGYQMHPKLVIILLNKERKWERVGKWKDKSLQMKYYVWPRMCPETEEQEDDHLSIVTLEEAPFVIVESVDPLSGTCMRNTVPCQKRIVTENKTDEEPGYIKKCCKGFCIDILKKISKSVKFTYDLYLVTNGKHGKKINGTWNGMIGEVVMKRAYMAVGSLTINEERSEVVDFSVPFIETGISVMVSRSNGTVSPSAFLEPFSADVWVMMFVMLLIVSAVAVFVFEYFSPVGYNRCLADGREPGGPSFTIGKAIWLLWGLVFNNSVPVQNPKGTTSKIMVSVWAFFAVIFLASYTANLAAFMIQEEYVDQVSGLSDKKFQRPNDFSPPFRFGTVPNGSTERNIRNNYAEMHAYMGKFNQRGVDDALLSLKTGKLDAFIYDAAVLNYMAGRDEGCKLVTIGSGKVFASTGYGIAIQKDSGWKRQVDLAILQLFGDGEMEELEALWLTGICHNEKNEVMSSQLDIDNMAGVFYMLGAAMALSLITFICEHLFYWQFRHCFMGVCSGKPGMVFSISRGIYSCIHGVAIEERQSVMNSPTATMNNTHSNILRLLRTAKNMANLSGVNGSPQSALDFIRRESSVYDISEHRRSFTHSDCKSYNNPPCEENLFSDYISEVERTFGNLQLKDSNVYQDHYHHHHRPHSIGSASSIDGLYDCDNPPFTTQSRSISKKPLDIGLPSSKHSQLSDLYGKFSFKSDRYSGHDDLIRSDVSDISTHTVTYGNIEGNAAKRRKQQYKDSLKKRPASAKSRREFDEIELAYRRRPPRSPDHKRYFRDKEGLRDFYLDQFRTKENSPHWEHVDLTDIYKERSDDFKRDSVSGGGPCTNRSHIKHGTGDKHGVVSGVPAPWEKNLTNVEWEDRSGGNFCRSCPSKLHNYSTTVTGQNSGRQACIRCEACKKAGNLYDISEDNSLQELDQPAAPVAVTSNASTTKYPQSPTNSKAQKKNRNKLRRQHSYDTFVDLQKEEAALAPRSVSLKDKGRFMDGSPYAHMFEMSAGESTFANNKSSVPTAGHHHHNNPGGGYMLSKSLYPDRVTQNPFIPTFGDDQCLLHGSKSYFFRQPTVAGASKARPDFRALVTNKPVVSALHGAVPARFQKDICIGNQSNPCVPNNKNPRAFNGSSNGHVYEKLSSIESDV
Chain of Glutamate receptor ionotropic, kainate 2 (Rattus norvegicus) (P42260 whole entry): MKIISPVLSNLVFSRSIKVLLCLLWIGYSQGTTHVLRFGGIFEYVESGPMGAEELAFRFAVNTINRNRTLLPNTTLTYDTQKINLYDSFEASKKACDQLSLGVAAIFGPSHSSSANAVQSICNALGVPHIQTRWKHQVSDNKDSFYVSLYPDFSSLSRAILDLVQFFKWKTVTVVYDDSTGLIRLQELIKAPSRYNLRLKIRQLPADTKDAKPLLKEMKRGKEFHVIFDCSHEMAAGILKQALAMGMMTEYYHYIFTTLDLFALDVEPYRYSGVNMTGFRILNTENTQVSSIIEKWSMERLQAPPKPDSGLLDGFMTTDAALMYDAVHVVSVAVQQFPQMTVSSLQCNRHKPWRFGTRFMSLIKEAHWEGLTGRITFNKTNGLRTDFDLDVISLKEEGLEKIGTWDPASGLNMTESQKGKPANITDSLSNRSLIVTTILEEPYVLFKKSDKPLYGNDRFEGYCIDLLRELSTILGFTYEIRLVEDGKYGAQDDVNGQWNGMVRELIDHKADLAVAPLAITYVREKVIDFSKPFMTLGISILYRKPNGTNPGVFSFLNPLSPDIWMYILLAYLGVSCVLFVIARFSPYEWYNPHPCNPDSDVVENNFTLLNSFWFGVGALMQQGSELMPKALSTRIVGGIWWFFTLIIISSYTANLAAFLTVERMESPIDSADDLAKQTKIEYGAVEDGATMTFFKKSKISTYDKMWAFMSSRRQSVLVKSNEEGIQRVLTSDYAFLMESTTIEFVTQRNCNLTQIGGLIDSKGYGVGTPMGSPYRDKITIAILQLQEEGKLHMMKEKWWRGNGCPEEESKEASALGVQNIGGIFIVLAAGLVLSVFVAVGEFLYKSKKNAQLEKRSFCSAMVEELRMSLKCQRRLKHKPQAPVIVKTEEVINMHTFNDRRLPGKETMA

As a reminder, the IC50 is the concentration at which inhibition is half-maximal. Regarding `CS(=O)(=O)Nc1ccc(CCC(=O)NCCCNc2ccc(Cl)c(Cl)c2)cc1`, the % response worked out at 90% in data set [1]; 96% in [2]; 100% in data set [3]; 98% in [4]; 12% in data set [7]; 96% in data set [8]. The IC50 in data set [5] was determined as 750 nM. Further, the Activity in [6] was 19%. For the same compound, the inhibition at 10 µM on hERG (KCNH2) was 83%.

As to `CS(=O)(=O)Nc1ccc(OCC(=O)NCCOc2ccc(Cl)c(Cl)c2)cc1`, the % response in data set [1] is 96%; in data set [2], 92%; in data set [3], 100%; in data set [4] it was 100%; in data set [7] it was 21%; in [8], 97%. For the same compound, the IC50 in data set [5] came out at 380 nM. In data set [6], this compound registered an Activity of 11%. In addition, the inhibition at 10 µM on hERG (KCNH2) came out at 42%.

`CS(=O)(=O)Nc1ccc(OCC(=O)NCCCNc2ccc(Cl)c(Cl)c2)cc1`: the % response worked out at 97% in [1]; 100% in data set [2]; 103% in [3]; 90% in data set [4]; 12% in data set [7]; 106% in data set [8]. In addition, in data set [5], the IC50 was determined as 193 nM.

In the case of `CS(=O)(=O)Nc1ccc(OCCNCC(=O)Nc2ccc(Cl)c(Cl)c2)cc1`, the % response in data set [1] turned out to be 94%; in [2], 95%; in [3] it was 97%; in data set [4] it was 98%; in [7] it was 21%; in [8], 108%. Also, in [5], the half-maximal inhibitory concentration (IC50) stood at 1110 nM. Also, in data set [6], the Activity was 21%. Moreover, on hERG (KCNH2), the inhibition at 10 µM was found to be 67%.

Regarding `CS(=O)(=O)Nc1ccc(CCC(=O)NNC(=S)Nc2ccc(Cl)c(Cl)c2)cc1`, the % response in data set [1] was determined as 94%; in [2], 92%; in data set [3], 100%; in data set [4], 96%; in [7], 12%; in [8], 104%. Further, the IC50 in data set [5] amounted to 270 nM. For the same compound, the inhibition at 10 µM at hERG (KCNH2) is 13%.

In the case of `CS(=O)(=O)Nc1ccc(CCCC(=O)NCCc2ccc(Cl)c(Cl)c2)cc1`, the % response amounted to 102% in data set [1]; 89% in data set [2]; 102% in data set [3]; 100% in data set [4]; 62% in data set [7]; 99% in data set [8]. Further, in data set [5], the half-maximal inhibitory concentration (IC50) amounted to 1860 nM.

Consider `CS(=O)(=O)Nc1ccc(CCCN2CCN(c3ccc(Cl)c(Cl)c3)C2=O)cc1`, for which the % response was found to be 97% in [1]; 91% in data set [2]; 100% in [3]; 99% in data set [4]; 17% in data set [7]; 96% in data set [8]. Also, in data set [5], the IC50 is 637 nM. Further, the inhibition at 10 µM at hERG (KCNH2) was 81%.

What is called Ki is the dissociation constant of the complex between target and ligand, obtained from inhibition or displacement. Take `CS(=O)(=O)Nc1ccc(OCCNCCNc2ccc(Cl)c(Cl)c2)cc1`: the % response in data set [1] stood at 100%; in data set [2], 100%; in [3] it was 101%; in [4], 98%; in [7] it was 17%; in data set [8], 91%. Besides, in data set [5], the IC50 turned out to be 39 nM. Further, the inhibitory constant (Ki) in data set [9] turned out to be 300 nM. The Activity in data set [6] came to 49%. On hERG (KCNH2), the inhibition at 10 µM was determined as 97%.

In the case of `CS(=O)(=O)Nc1ccc(CCC(=O)NCCNc2ccc(Cl)c(Cl)c2)cc1`, the % response worked out at 84% in data set [2], 98% in [4], 14% in data set [7] and 99% in data set [8]. For the same compound, the concentration for half-maximal inhibition (IC50) in data set [5] was found to be 65 nM. Moreover, the Activity in data set [6] worked out at 1%.

For `CS(=O)(=O)Nc1ccc(CCC(=O)N2CCN(c3ccc(Cl)c(Cl)c3)CC2)cc1`, the % response was determined as 100% in data set [1]; 97% in data set [2]; 104% in data set [3]; 101% in data set [4]; 48% in data set [7]; 103% in [8]. Further, in [5], the IC50 came out at 3600 nM.

For `CS(=O)(=O)Nc1ccc(CCC(=O)NNC(=O)c2ccc(Cl)c(Cl)c2)cc1`, the % response in data set [1] is 97%; in [2], 96%; in data set [3], 100%; in data set [4], 97%; in data set [7], 21%; in data set [8] it was 102%. Besides, the 50% inhibitory concentration (IC50) in [5] came out at 521 nM.

Consider `CS(=O)(=O)Nc1ccc(OCC(=O)NCCSc2ccc(Cl)c(Cl)c2)cc1`, for which the % response in data set [1] was determined as 95%; in data set [2], 96%; in data set [3] it was 101%; in data set [4] it was 94%; in data set [7], 21%; in data set [8], 96%. For the same compound, the half-inhibitory concentration (IC50) in [5] came to 362 nM. This compound also registered an Activity in data set [6] of 5%. For the same compound, the inhibition at 10 µM on hERG (KCNH2) is 75%.

Consider `CS(=O)(=O)Nc1ccc(OCC(=O)NC/C=C/c2ccc(Cl)c(Cl)c2)cc1`, for which the % response is 95% in data set [1]; 97% in data set [2]; 101% in data set [3]; 94% in [4]; 14% in data set [7]; 100% in data set [8]. Further, in data set [5], the IC50 was found to be 72 nM. In addition, the Activity in data set [6] came to 22%. For the same compound, the inhibition at 10 µM on hERG (KCNH2) is 74%.

In the case of `CS(=O)(=O)Nc1ccc(OCC(=O)NCCCc2ccc(Cl)c(Cl)c2)cc1`, the % response was 96% in data set [1]; 79% in [2]; 100% in data set [3]; 102% in [4]; 15% in data set [7]; 99% in [8]. The 50% inhibitory concentration (IC50) in data set [5] was 64 nM. The inhibition at 10 µM on hERG (KCNH2) is less than 1%.

In the case of `CS(=O)(=O)Nc1ccc(CCC(=O)NN2C(=O)c3cc(Cl)c(Cl)cc3C2=O)cc1`, the % response in data set [1] came out at 102%; in data set [2], 93%; in data set [3] it was 98%; in [4], 100%; in data set [7] it was 90%; in data set [8], 101%. Moreover, the IC50 in [5] amounted to 41800 nM.

For `CS(=O)(=O)Nc1ccc(CCCNCCNc2ccc(Cl)c(Cl)c2)cc1`, the % response in data set [1] is 104%; in data set [2], 91%; in data set [3], 102%; in [4], 99%; in data set [7] it was 21%; in [8], 89%. Further, the IC50 in data set [5] amounted to 19 nM. The inhibition constant (Ki) in data set [9] turned out to be 14 nM. The compound further had an Activity in [6] of 52%. For the same compound, the inhibition at 10 µM on hERG (KCNH2) was greater than 98%.

With `CS(=O)(=O)Nc1ccc(CCC(=O)NNCCc2ccc(Cl)c(Cl)c2)cc1`, the % response came out at 97% in [1]; 95% in data set [2]; 100% in data set [3]; 98% in data set [4]; 44% in [7]; 106% in data set [8]. Moreover, the IC50 in data set [5] amounted to 4810 nM.
